Experimental data reported in ChEMBL document CHEMBL1152541, “Staurosporine tethered peptide ligands that target cAMP-dependent protein kinase (PKA): optimization and selectivity profiling” (Bioorg Med Chem, 2009).
One block for each compound: values may come before it. *1 amine or outer side, *2 acyl side, *3 side chain or, on linkers, in order; H or OH if unused. Where a SMILES comes first, the peptide text is derived from it. Bridges are numbered along the chain shown (N, C = ends). [ ]: non-standard residue; d: D form. The star is where a group is joined. Staurosporine = CO[C@@H]1[C@H](N(C)*)C[C@H]2O[C@]1(C)n1c3ccccc3c3c4c(c5c6ccccc6n2c5c31)C(=O)NC4; Suc = O=C(CCC(=O)[*:2])[*:1]; Dap = NC[C@H](N)C(=O)O; βAla = NCCC(=O)O

Assays:
[1] = molecular target: Mitogen-activated protein kinase 10 (Homo sapiens) (UniProt P53779); test: Binding affinity to human JNK3 at 500 nM by cell-based competition binding assay relative to control in presence of DTT
In short: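 Competition binding screen (Ambit) across a panel of 90 kinases, scoring test ligand displacement of each kinase's binding relative to control. The screen ran under reducing conditions with 7.5 mM DTT.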

[2] = molecular target: T1, Serine/threonine-protein kinase Chk1 (Homo sapiens) (UniProt O14757); test: Ratio of compound to staurosporine binding affinity to CHK1 in presence of DTT
T1 sequence (whole entry): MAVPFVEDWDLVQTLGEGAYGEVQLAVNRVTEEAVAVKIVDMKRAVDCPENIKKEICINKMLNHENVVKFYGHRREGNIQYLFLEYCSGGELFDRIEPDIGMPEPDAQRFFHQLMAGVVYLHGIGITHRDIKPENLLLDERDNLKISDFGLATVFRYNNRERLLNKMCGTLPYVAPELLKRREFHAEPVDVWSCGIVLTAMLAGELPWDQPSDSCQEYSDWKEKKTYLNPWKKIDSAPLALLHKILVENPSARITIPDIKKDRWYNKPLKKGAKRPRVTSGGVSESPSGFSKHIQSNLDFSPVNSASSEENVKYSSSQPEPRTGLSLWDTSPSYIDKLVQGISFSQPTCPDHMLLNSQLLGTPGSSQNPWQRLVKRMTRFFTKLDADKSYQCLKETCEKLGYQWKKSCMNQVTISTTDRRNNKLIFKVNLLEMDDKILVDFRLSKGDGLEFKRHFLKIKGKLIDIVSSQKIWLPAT

[3] = molecular target: MAP/microtubule affinity-regulating kinase 3 (Homo sapiens) (UniProt P27448); test: Binding affinity to human MARK3 at 500 nM by cell-based competition binding assay relative to control in presence of DTT
In short: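 Kinase binding profile from a commercial panel of 90 kinases, run as a competitive binding assay. The panel was screened under reducing conditions of 7.5 mM DTT. Signal was compared with the untreated control.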

[4] = molecular target: MAP kinase-interacting serine/threonine-protein kinase 1 (Homo sapiens) (UniProt Q9BUB5); test: Binding affinity to human MKNK1 at 500 nM by cell-based competition binding assay relative to control in presence of DTT
[5] = molecular target: Tyrosine-protein kinase BTK (Homo sapiens) (UniProt Q06187); test: Binding affinity to human BTK at 200 nM by cell-based competition binding assay relative to control in presence of DTT
In short: (§1)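 Kinase binding profiling ran on a commercial (Ambit) competitive binding screen against a panel of 90 kinases. The screen used reducing conditions with 7.5 mM DTT. To withstand the DTT, the bivalent ligand was tested as its amide isostere, with the disulfide replaced. A staurosporine derivative carrying a 3 β-alanine linker was run as the reference compound.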

[6] = molecular target: T2, Bone morphogenetic protein receptor type-2 (Homo sapiens) (UniProt Q13873); test: Binding affinity to human BMPR2 at 200 nM by cell-based competition binding assay relative to control in presence of DTT; in short: as §1
T2 sequence (whole entry): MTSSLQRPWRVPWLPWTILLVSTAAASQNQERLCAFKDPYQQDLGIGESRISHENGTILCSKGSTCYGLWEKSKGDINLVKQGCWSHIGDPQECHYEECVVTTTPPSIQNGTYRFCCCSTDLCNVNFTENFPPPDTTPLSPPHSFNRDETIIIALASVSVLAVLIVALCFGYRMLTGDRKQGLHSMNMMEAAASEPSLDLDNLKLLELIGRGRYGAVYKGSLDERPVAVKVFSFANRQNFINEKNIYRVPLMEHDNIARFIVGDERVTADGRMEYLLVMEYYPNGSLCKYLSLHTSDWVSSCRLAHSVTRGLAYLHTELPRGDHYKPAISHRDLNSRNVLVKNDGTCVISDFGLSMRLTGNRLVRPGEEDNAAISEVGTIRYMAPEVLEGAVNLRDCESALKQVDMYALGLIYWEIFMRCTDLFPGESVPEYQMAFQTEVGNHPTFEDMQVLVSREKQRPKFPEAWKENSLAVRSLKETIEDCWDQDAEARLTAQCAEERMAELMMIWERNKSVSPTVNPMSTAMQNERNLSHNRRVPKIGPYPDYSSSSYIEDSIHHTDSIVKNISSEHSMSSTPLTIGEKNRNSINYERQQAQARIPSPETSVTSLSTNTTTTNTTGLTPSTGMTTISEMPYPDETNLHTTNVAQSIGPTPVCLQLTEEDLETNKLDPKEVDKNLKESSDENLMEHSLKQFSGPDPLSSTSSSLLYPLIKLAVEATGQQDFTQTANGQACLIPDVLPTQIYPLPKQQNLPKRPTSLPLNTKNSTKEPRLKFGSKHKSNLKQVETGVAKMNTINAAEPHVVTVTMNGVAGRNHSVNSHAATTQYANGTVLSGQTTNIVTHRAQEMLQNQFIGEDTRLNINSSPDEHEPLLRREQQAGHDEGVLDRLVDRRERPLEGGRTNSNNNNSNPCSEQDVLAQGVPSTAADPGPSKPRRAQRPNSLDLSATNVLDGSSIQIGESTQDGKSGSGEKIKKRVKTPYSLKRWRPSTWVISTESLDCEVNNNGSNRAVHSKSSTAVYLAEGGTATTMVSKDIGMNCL

[7] = molecular target: Fibroblast growth factor receptor 2 (Homo sapiens) (UniProt P21802); test: Binding affinity to human FGFR2 at 50 nM by cell-based competition binding assay relative to control in presence of DTT
In short: (§2)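 Commercial (Ambit) competitive kinase-binding panel of 90 kinases measured the binding profile. Run under reducing conditions of 7.5 mM DTT. Binding is expressed relative to control.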

[8] = molecular target: Receptor-type tyrosine-protein kinase FLT3 (Homo sapiens) (UniProt P36888); test: Binding affinity to human FLT3 at 50 nM by cell-based competition binding assay relative to control in presence of DTT; in short: as §2
[9] = molecular target: T3, 3-phosphoinositide-dependent protein kinase 1 (Homo sapiens) (UniProt O15530); test: Binding affinity to human PDPK1 at 50 nM by cell-based competition binding assay relative to control in presence of DTT
T3 sequence (whole entry): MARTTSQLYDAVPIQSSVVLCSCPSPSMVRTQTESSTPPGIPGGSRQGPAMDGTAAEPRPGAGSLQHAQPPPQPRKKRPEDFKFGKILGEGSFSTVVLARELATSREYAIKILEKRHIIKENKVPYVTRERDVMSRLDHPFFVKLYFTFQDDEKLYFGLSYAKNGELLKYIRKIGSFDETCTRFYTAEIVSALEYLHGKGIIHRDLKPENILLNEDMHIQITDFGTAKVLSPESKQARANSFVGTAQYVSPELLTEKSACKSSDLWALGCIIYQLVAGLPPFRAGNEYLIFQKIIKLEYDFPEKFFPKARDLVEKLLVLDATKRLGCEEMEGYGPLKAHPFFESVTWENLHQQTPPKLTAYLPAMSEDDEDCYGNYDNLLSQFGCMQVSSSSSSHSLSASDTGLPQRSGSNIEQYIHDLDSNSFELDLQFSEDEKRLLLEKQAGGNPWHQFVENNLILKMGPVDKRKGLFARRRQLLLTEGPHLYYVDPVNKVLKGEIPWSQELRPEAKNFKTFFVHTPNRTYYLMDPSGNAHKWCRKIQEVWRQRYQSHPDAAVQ

Receptor-type tyrosine-protein kinase FLT3 (Homo sapiens), sequence (P36888 whole entry): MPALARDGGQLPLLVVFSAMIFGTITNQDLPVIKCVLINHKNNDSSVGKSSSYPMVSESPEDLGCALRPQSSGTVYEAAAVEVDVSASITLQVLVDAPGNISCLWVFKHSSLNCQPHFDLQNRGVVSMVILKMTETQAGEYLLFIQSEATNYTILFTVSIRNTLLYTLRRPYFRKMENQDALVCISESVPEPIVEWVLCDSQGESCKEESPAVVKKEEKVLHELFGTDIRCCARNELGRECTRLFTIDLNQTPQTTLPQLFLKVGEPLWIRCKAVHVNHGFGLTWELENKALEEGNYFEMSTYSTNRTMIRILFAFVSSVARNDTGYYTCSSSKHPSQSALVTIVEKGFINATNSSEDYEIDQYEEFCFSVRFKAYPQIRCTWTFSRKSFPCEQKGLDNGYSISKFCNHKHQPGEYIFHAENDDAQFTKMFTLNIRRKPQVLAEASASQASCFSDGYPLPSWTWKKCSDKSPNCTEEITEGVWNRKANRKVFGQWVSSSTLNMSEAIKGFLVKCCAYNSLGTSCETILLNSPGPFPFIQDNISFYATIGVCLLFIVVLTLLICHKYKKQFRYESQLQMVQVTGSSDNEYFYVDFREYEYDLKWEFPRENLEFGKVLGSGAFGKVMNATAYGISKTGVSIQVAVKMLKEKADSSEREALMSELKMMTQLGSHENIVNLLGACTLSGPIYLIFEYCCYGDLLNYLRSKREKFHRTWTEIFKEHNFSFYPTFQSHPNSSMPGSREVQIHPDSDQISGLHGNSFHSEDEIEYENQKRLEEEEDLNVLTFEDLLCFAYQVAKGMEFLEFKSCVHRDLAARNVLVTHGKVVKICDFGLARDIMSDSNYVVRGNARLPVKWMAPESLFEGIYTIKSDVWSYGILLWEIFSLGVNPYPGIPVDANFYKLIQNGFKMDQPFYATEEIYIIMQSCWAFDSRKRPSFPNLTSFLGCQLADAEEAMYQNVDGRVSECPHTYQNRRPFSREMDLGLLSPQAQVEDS
Mitogen-activated protein kinase 10 (Homo sapiens), sequence (P53779 whole entry): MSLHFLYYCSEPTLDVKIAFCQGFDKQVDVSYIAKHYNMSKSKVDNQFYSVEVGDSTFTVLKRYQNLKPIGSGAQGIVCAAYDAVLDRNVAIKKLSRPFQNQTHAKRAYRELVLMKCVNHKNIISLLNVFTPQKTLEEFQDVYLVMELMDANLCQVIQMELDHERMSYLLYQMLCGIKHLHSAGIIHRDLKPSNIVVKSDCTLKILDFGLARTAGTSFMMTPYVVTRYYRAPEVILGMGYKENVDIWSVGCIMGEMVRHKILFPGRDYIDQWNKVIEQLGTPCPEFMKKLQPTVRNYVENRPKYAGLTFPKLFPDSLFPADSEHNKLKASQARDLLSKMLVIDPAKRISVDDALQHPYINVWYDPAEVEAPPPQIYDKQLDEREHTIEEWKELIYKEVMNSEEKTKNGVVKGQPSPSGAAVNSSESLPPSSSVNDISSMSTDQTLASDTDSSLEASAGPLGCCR
Tyrosine-protein kinase BTK (Homo sapiens), sequence (Q06187 whole entry): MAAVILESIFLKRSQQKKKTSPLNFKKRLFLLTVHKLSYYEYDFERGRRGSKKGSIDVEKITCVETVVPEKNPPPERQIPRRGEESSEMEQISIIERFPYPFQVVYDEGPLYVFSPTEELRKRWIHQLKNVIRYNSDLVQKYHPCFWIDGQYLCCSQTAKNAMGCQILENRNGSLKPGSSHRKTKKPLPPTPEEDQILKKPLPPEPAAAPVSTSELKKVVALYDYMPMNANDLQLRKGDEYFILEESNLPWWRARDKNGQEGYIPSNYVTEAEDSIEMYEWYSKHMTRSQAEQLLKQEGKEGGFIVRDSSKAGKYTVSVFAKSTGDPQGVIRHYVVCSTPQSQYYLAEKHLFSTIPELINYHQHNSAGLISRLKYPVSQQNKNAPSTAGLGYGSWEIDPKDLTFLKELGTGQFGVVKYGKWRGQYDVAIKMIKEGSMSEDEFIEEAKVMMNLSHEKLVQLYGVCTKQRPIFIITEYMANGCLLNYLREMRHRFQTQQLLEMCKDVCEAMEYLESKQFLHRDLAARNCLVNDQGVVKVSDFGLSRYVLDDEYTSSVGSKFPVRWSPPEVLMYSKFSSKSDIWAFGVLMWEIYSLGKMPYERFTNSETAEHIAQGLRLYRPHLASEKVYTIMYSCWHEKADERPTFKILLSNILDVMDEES
MAP kinase-interacting serine/threonine-protein kinase 1 (Homo sapiens), sequence (Q9BUB5 whole entry, looked up): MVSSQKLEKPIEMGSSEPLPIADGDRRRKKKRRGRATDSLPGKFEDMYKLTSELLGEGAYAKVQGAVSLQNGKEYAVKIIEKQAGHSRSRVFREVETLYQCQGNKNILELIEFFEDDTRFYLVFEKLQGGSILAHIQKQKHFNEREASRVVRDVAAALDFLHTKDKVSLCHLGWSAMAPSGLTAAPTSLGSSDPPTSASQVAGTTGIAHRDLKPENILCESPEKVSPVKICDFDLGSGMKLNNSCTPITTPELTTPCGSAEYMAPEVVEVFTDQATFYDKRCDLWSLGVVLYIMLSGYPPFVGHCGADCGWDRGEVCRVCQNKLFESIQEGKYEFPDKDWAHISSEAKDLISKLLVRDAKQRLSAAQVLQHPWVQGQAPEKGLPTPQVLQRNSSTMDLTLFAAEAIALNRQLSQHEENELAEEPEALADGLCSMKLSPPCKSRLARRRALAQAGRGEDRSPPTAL
Fibroblast growth factor receptor 2 (Homo sapiens), sequence (P21802 22-821 limits assumed): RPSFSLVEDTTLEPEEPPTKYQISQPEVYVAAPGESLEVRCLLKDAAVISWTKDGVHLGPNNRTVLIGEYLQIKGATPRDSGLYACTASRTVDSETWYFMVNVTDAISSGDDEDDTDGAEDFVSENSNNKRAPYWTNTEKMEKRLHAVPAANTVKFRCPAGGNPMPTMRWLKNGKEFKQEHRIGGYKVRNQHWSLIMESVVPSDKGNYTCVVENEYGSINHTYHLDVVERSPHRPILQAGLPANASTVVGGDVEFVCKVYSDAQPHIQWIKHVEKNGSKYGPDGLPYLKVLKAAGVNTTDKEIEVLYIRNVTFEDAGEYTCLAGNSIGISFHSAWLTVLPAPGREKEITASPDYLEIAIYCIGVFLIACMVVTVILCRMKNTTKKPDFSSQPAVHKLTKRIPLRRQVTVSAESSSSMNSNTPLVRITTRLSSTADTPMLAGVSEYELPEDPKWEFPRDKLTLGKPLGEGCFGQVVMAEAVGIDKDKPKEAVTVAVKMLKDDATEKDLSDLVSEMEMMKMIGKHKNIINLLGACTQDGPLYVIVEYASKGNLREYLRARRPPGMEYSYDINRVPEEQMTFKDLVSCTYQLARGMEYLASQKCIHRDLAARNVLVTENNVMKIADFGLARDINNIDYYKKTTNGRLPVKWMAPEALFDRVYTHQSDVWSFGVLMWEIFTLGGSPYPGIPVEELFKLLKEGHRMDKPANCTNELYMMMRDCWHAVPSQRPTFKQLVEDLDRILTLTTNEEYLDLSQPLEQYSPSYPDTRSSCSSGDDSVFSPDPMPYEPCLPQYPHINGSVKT
MAP/microtubule affinity-regulating kinase 3 (Homo sapiens), sequence (P27448 whole entry, looked up): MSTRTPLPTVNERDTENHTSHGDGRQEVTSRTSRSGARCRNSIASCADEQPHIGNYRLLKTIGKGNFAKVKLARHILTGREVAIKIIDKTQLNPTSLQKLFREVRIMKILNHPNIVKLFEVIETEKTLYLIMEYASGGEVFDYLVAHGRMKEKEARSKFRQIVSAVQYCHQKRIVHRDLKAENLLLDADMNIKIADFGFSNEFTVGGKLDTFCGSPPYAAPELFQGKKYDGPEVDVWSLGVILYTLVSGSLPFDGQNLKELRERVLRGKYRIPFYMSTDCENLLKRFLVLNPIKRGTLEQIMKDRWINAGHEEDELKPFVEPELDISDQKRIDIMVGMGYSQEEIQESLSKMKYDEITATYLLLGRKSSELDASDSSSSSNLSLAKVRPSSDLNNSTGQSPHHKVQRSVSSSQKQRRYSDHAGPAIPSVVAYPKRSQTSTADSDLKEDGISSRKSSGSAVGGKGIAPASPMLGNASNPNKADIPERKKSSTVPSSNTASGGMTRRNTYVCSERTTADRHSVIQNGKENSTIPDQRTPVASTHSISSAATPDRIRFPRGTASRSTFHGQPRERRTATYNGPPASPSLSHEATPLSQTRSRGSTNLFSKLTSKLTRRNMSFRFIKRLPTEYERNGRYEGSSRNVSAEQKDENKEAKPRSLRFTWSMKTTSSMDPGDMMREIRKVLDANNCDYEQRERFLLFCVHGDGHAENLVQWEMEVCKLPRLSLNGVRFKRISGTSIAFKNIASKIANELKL

- Activity [1]: 55%
- Selectivity ratio [2]: 84
- Activity [3]: 16%
- Activity [4]: 82%
Structure (SMILES): CO[C@@H]1[C@H](N(C)C(=O)CCC(=O)NCCC(=O)NCCC(=O)NCCC(N)=O)C[C@H]2O[C@]1(C)n1c3ccccc3c3c4c(c5c6ccccc6n2c5c31)C(=O)NC4

- Activity [5]: 62%
- Activity [6]: 93%
Structure (SMILES): CO[C@@H]1[C@H](N(C)C(=O)CCC(=O)NCCC(=O)NCCC(=O)NCCC(=O)NCCC(=O)NCCC(=O)NCCC(=O)NCCC(=O)N[C@H]2CSSC[C@@H](C(=O)NCC(N)=O)NC(=O)CNC(=O)[C@H](Cc3ccccc3)NC(=O)[C@H](C(C)C)NC(=O)[C@H](CCCNC(=N)N)NC(=O)[C@H](Cc3ccccc3)NC(=O)[C@H](C(C)C)NC2=O)C[C@H]2O[C@]1(C)n1c3ccccc3c3c4c(c5c6ccccc6n2c5c31)C(=O)NC4 ({Staurosporine-Suc-βAla-βAla-βAla-βAla-βAla-βAla-βAla}-CVFRVFGCG-NH2; disulfide 1-8)

- Activity [7]: 86%
- Activity [8]: 7.4%
- Activity [9]: 48%
Structure (SMILES): CO[C@@H]1[C@H](N(C)C(=O)CCC(=O)NCCC(=O)NCCC(=O)NCCC(=O)NCCC(=O)NCCC(=O)NCCC(=O)NCCC(=O)N[C@H]2CNC(=O)C[C@@H](C(N)=O)NC(=O)CNC(=O)[C@H](Cc3ccccc3)NC(=O)[C@H](C(C)C)NC(=O)[C@H](CCCNC(=N)N)NC(=O)[C@H](Cc3ccccc3)NC(=O)[C@H](C(C)C)NC2=O)C[C@H]2O[C@]1(C)n1c3ccccc3c3c4c(c5c6ccccc6n2c5c31)C(=O)NC4 ({Staurosporine-Suc-βAla-βAla-βAla-βAla-βAla-βAla-βAla}-[Dap]VFRVFGD-NH2; lactam 1-8)
